Among the data in ChEMBL document CHEMBL4190404, “Synthesis and characterization of amino acid substituted sunitinib analogues for the treatment of AML” (Bioorg Med Chem Lett, 2018) are inhibition values, retold here.

In assay [1] the test system is Receptor-type tyrosine-protein kinase FLT3 (Homo sapiens), P36888 [UNDEFINED MUTATION]. Briefly: Inhibition of FLT3 ITD mutant (unknown origin) using TAMRA-Src- tide as substrate at 12.5 uM after 1 hr by fluorescence polarization assay relative to control. The gist of the method:
(§1)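 FLT3-ITD kinase inhibition by fluorescence polarization IMAP assay; each compound tested at 12.5 and 1.25 μM; percent inhibition, average of two parallel measurements.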
On the technique in general: Fluorescence polarisation rises when a labelled molecule tumbles more slowly, as on binding a larger partner.

Assay [2] has the same test system. The assay can be described thus: Inhibition of FLT3 ITD mutant (unknown origin) using TAMRA-Src- tide as substrate at 1.25 uM after 1 hr by fluorescence polarization assay relative to control. The method in brief: as §1

Bounds are passed on as bounds.

Sequence of Receptor-type tyrosine-protein kinase FLT3 (Homo sapiens), P36888 [UNDEFINED MUTATION] (P36888 whole entry, looked up, change not shown): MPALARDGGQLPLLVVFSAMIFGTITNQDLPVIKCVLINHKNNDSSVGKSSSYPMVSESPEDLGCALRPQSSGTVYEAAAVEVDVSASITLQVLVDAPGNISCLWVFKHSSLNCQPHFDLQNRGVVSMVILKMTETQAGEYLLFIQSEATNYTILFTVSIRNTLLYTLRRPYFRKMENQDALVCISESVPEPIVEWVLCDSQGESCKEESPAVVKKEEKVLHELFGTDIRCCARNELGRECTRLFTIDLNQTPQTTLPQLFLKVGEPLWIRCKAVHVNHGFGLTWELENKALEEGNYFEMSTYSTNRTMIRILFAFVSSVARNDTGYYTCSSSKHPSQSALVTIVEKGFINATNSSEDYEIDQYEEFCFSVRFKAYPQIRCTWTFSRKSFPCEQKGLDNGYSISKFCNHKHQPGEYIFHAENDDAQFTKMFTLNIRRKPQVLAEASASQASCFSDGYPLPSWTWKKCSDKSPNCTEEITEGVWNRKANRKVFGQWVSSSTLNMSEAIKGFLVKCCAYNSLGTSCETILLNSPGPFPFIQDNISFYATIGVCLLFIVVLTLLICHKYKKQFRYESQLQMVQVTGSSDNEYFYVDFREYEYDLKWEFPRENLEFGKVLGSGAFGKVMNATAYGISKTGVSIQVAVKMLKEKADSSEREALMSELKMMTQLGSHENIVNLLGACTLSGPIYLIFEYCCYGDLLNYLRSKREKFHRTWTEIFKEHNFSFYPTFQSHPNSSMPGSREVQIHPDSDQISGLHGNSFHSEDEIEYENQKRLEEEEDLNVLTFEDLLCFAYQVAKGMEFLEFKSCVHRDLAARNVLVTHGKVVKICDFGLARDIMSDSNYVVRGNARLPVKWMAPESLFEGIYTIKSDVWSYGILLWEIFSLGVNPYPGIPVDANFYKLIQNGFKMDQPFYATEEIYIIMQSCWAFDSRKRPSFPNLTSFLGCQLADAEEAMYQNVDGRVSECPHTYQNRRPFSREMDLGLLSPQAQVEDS

As a reminder, the inhibition is the drop in the measured response relative to a control, in per cent. As to `COC(=O)[C@@H](Cc1ccccc1)NC(=O)c1c(C)[nH]c(/C=C2\C(=O)Nc3ccc(C(=O)O)cc32)c1C`, the inhibition in assay [1] is more than 100%; in assay [2], 97.4%.
Turning to `COC(=O)[C@H](Cc1ccccc1)NC(=O)c1c(C)[nH]c(/C=C2\C(=O)Nc3ccc(C(=O)N[C@H](Cc4ccccc4)C(=O)O)cc32)c1C`, the inhibition stood at 94.8% in assay [1] and 18.6% in assay [2].
In the same order, the values of `CCOC(=O)c1c(C)[nH]c(/C=C2\C(=O)Nc3ccc(C(=O)N[C@H](Cc4ccccc4)C(=O)O)cc32)c1C` are 96.2% and 47%.
Take `COC(=O)CC[C@@H](NC(=O)c1c(C)[nH]c(/C=C2\C(=O)Nc3ccc(C(=O)N[C@H](Cc4ccccc4)C(=O)O)cc32)c1C)C(=O)OC`: the inhibition in assay [1] is more than 100%; in assay [2] it was 39.2%.
As to `COC(=O)CC[C@@H](NC(=O)c1c(C)[nH]c(/C=C2\C(=O)Nc3ccc(C(=O)N[C@@H](Cc4ccccc4)C(=O)O)cc32)c1C)C(=O)OC`, the inhibition is more than 100% in assay [1] and 90.9% in assay [2].
`COC(=O)CC[C@@H](NC(=O)c1c(C)[nH]c(/C=C2\C(=O)Nc3ccc(C(=O)O)cc32)c1C)C(=O)OC`: the inhibition in assay [1] was more than 100%; in assay [2], 93.5%.
In the case of `COC(=O)CC[C@H](NC(=O)c1ccc2c(c1)/C(=C/c1[nH]c(C)c(C(=O)N[C@H](CCC(=O)OC)C(=O)OC)c1C)C(=O)N2)C(=O)OC`, the inhibition in assay [1] turned out to be 81.9%; in assay [2] it was 43.2%.
In the same order, the values of `COC(=O)CC[C@@H](NC(=O)c1ccc2c(c1)/C(=C/c1[nH]c(C)c(C(=O)N[C@@H](Cc3ccccc3)C(=O)O)c1C)C(=O)N2)C(=O)OC` are more than 100% and 67.7%.
On to `COC(=O)CC[C@H](NC(=O)c1c(C)[nH]c(/C=C2\C(=O)Nc3ccc(C(=O)N[C@H](CCC(=O)OC)C(=O)OC)cc32)c1C)C(=O)OC`, for which the inhibition in assay [1] turned out to be 70.3%; in assay [2], 80.4%.
In the case of `Cc1[nH]c(/C=C2\C(=O)Nc3ccc(C(=O)N[C@@H](Cc4ccccc4)C(=O)O)cc32)c(C)c1C(=O)N[C@H](Cc1ccccc1)C(=O)O`, the inhibition is more than 100% in assay [1] and 104% in assay [2].
The like results for `COC(=O)[C@@H](Cc1ccccc1)NC(=O)c1c(C)[nH]c(/C=C2\C(=O)Nc3ccc(C(=O)N[C@H](Cc4ccccc4)C(=O)O)cc32)c1C` were, in that order, more than 100% and 66.4%.
Consider `Cc1[nH]c(/C=C2\C(=O)Nc3ccc(C(=O)N[C@H](Cc4ccccc4)C(=O)O)cc32)c(C)c1C(=O)N[C@H](Cc1ccccc1)C(=O)O`, for which the inhibition in assay [1] is more than 100%; in assay [2] it was 76.8%.
Regarding `COC(=O)CC[C@@H](NC(=O)c1ccc2c(c1)/C(=C/c1[nH]c(C)c(C(=O)N[C@H](Cc3ccccc3)C(=O)O)c1C)C(=O)N2)C(=O)OC`, the inhibition is more than 100% in assay [1] and 73% in assay [2].
`COC(=O)[C@@H](Cc1ccccc1)NC(=O)c1c(C)[nH]c(/C=C2\C(=O)Nc3ccc(C(=O)N[C@@H](Cc4ccccc4)C(=O)O)cc32)c1C`: the inhibition in assay [1] was more than 100%; in assay [2], 93.5%.
For `CCOC(=O)c1c(C)[nH]c(/C=C2\C(=O)Nc3ccc(C(=O)N[C@H](CCC(=O)OC)C(=O)OC)cc32)c1C`, the inhibition came out at 79.3% in assay [1] and 3.1% in assay [2].
`Cc1[nH]c(/C=C2\C(=O)Nc3ccc(C(=O)N[C@H](Cc4ccccc4)C(=O)O)cc32)c(C)c1C(=O)O`: the inhibition is more than 100% in assay [1] and 87.1% in assay [2].
`COC(=O)CC[C@H](NC(=O)c1ccc2c(c1)/C(=C/c1[nH]c(C)c(C(=O)N[C@H](Cc3ccccc3)C(=O)O)c1C)C(=O)N2)C(=O)OC`: the figures for the inhibition in assay [1] and in assay [2] were more than 100% and 70.3%, respectively.
Regarding `Cc1[nH]c(/C=C2\C(=O)Nc3ccc(C(=O)O)cc32)c(C)c1C(=O)N[C@H](Cc1ccccc1)C(=O)O`, the inhibition was more than 100% in assay [1] and 87% in assay [2].
